Results published in ChEMBL document CHEMBL4689842, “EUbOPEN Chemogenomics Library wave 1” (2021).

Test system: HEK-293T
Experiment: Multiplex assay against HEK293T;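 on Population Tubulin-Different-Phenotype (%): share of the cells with healthy nuclei that show this phenotype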
Assay type: toxicity, cell-based
Settings: human
How it was run: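 Hoechst33342, BioTracker Green Microtubule Cytoskeleton Dye, MitoTracker Red and Annexin V Alexa Fluor 680 were added to live cells at seeding, and imaging on a CQ1 microscope at 37°C and 5% CO2 followed compound addition. Gating by CellPathfinder machine learning separated cells into Hoechst high-intensity objects or normal cells, then normal cells into healthy, pyknosed or fragmented nuclei, then pyknosed cells into mitotic or apoptotic. Per cents of healthy-nucleus cells are reported for the tubulin, mitochondrial-mass and membrane-permeability phenotypes.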

[1] = 12 h, 1 µM, compound concentration 1 uM, replicate 1
[2] = 12 h, 1 µM, compound concentration 1 uM, replicate 2
[3] = 12 h, 10 µM, compound concentration 10 uM, replicate 1
[4] = 12 h, 10 µM, compound concentration 10 uM, replicate 2
[5] = 24 h, 1 µM, compound concentration 1 uM, replicate 1
[6] = 24 h, 1 µM, compound concentration 1 uM, replicate 2
[7] = 24 h, 10 µM, compound concentration 10 uM, replicate 1
[8] = 24 h, 10 µM, compound concentration 10 uM, replicate 2
[9] = 48 h, 1 µM, compound concentration 1 uM, replicate 1
[10] = 48 h, 1 µM, compound concentration 1 uM, replicate 2
[11] = 48 h, 10 µM, compound concentration 10 uM, replicate 1
[12] = 48 h, 10 µM, compound concentration 10 uM, replicate 2

Cc1cc2c(cc1N1C(=O)c3cccc4c(CCCO)ccc(c34)C1=O)n(C)c(=O)n2C was tested, and the “Population Apoptotic (%)” value [1] was 38%, the “Population Fragmented Nuclei (%)” value [1] was 14% and the “Population Healthy Nuclei (%)” value [1] was 44%. For the same molecule, the “Population Hoechst High Intensity Objects (%)” value [1] was 16%, the “Population Membrane Permeable-Phenotype (%)” value [1] was 4% and the “Population Mitochondria Different-Phenotype (%)” value [1] was 77%. For the same molecule, the “Population Mitotic Cells (%)” value [1] was 61%, the “Population Normal (%)” value [1] was 83% and the “Population Pyknosed Nuclei (%)” value [1] was 41%. The “Population Tubulin-Different-Phenotype (%)” value [1] was 47%, the “Total Cell Count” value [1] was 307 and the “Population Apoptotic (%)” value [2] was 12%. The “Population Fragmented Nuclei (%)” value [2] was 5%, the “Population Healthy Nuclei (%)” value [2] was 50% and the “Population Hoechst High Intensity Objects (%)” value [2] was 6%. The “Population Membrane Permeable-Phenotype (%)” value [2] was 5%, the “Population Mitochondria Different-Phenotype (%)” value [2] was 15% and the “Population Mitotic Cells (%)” value [2] was 87%. The “Population Normal (%)” value [2] was 93%, the “Population Pyknosed Nuclei (%)” value [2] was 44% and the “Population Tubulin-Different-Phenotype (%)” value [2] was 22%. The “Total Cell Count” value [2] was 170, the “Population Apoptotic (%)” value [3] was 53% and the “Population Fragmented Nuclei (%)” value [3] was 7%. For the same molecule, the “Population Healthy Nuclei (%)” value [3] was 43%, the “Population Hoechst High Intensity Objects (%)” value [3] was 9% and the “Population Membrane Permeable-Phenotype (%)” value [3] was 10%. For the same molecule, the “Population Mitochondria Different-Phenotype (%)” value [3] was 92%, the “Population Mitotic Cells (%)” value [3] was 46% and the “Population Normal (%)” value [3] was 90%. For the same molecule, the “Population Pyknosed Nuclei (%)” value [3] was 48%, the “Population Tubulin-Different-Phenotype (%)” value [3] was 94% and the “Total Cell Count” value [3] was 302. For the same molecule, the “Population Apoptotic (%)” value [4] was 38%, the “Population Fragmented Nuclei (%)” value [4] was 2% and the “Population Healthy Nuclei (%)” value [4] was 45%. For the same molecule, the “Population Hoechst High Intensity Objects (%)” value [4] was 4%, the “Population Membrane Permeable-Phenotype (%)” value [4] was 11% and the “Population Mitochondria Different-Phenotype (%)” value [4] was 82%. For the same molecule, the “Population Mitotic Cells (%)” value [4] was 61%, the “Population Normal (%)” value [4] was 95% and the “Population Pyknosed Nuclei (%)” value [4] was 51%. The “Population Tubulin-Different-Phenotype (%)” value [4] was 96%, the “Total Cell Count” value [4] was 359 and the “Population Apoptotic (%)” value [5] was 50%. For the same molecule, the “Population Fragmented Nuclei (%)” value [5] was 13%, the “Population Healthy Nuclei (%)” value [5] was 44% and the “Population Hoechst High Intensity Objects (%)” value [5] was 12%. The “Population Membrane Permeable-Phenotype (%)” value [5] was 4%, the “Population Mitochondria Different-Phenotype (%)” value [5] was 61% and the “Population Mitotic Cells (%)” value [5] was 49%. For the same molecule, the “Population Normal (%)” value [5] was 87%, the “Population Pyknosed Nuclei (%)” value [5] was 41% and the “Population Tubulin-Different-Phenotype (%)” value [5] was 44%. For the same molecule, the “Total Cell Count” value [5] was 295, the “Population Apoptotic (%)” value [6] was 13% and the “Population Fragmented Nuclei (%)” value [6] was 5%. The “Population Healthy Nuclei (%)” value [6] was 75%, the “Population Hoechst High Intensity Objects (%)” value [6] was 2% and the “Population Membrane Permeable-Phenotype (%)” value [6] was 9%. The “Population Mitochondria Different-Phenotype (%)” value [6] was 11%, the “Population Mitotic Cells (%)” value [6] was 86% and the “Population Normal (%)” value [6] was 97%. For the same molecule, the “Population Pyknosed Nuclei (%)” value [6] was 18%, the “Population Tubulin-Different-Phenotype (%)” value [6] was 22% and the “Total Cell Count” value [6] was 194. The “Population Apoptotic (%)” value [7] was 63%, the “Population Fragmented Nuclei (%)” value [7] was 12% and the “Population Healthy Nuclei (%)” value [7] was 54%. The “Population Hoechst High Intensity Objects (%)” value [7] was 11%, the “Population Membrane Permeable-Phenotype (%)” value [7] was 6% and the “Population Mitochondria Different-Phenotype (%)” value [7] was 87%. The “Population Mitotic Cells (%)” value [7] was 36%, the “Population Normal (%)” value [7] was 88% and the “Population Pyknosed Nuclei (%)” value [7] was 32%. The “Population Tubulin-Different-Phenotype (%)” value [7] was 91%, the “Total Cell Count” value [7] was 306 and the “Population Apoptotic (%)” value [8] was 47%. The “Population Fragmented Nuclei (%)” value [8] was 5%, the “Population Healthy Nuclei (%)” value [8] was 63% and the “Population Hoechst High Intensity Objects (%)” value [8] was 3%. The “Population Membrane Permeable-Phenotype (%)” value [8] was 3%, the “Population Mitochondria Different-Phenotype (%)” value [8] was 71% and the “Population Mitotic Cells (%)” value [8] was 52%. For the same molecule, the “Population Normal (%)” value [8] was 96%, the “Population Pyknosed Nuclei (%)” value [8] was 30% and the “Population Tubulin-Different-Phenotype (%)” value [8] was 90%. The “Total Cell Count” value [8] was 377, the “Population Apoptotic (%)” value [9] was 47% and the “Population Fragmented Nuclei (%)” value [9] was 22%. The “Population Healthy Nuclei (%)” value [9] was 28%, the “Population Hoechst High Intensity Objects (%)” value [9] was 14% and the “Population Membrane Permeable-Phenotype (%)” value [9] was 2%. The “Population Mitochondria Different-Phenotype (%)” value [9] was 33%, the “Population Mitotic Cells (%)” value [9] was 52% and the “Population Normal (%)” value [9] was 85%. The “Population Pyknosed Nuclei (%)” value [9] was 49%, the “Population Tubulin-Different-Phenotype (%)” value [9] was 29% and the “Total Cell Count” value [9] was 321. The “Population Apoptotic (%)” value [10] was 33%, the “Population Fragmented Nuclei (%)” value [10] was 14% and the “Population Healthy Nuclei (%)” value [10] was 79%. For the same molecule, the “Population Hoechst High Intensity Objects (%)” value [10] was 2%, the “Population Membrane Permeable-Phenotype (%)” value [10] was 10% and the “Population Mitochondria Different-Phenotype (%)” value [10] was 7%. For the same molecule, the “Population Mitotic Cells (%)” value [10] was 66%, the “Population Normal (%)” value [10] was 97% and the “Population Pyknosed Nuclei (%)” value [10] was 5%. For the same molecule, the “Population Tubulin-Different-Phenotype (%)” value [10] was 22%, the “Total Cell Count” value [10] was 270 and the “Population Apoptotic (%)” value [11] was 75%. The “Population Fragmented Nuclei (%)” value [11] was 19%, the “Population Healthy Nuclei (%)” value [11] was 64% and the “Population Hoechst High Intensity Objects (%)” value [11] was 8%. The “Population Membrane Permeable-Phenotype (%)” value [11] was 5%, the “Population Mitochondria Different-Phenotype (%)” value [11] was 59% and the “Population Mitotic Cells (%)” value [11] was 25%. For the same molecule, the “Population Normal (%)” value [11] was 91%, the “Population Pyknosed Nuclei (%)” value [11] was 16% and the “Population Tubulin-Different-Phenotype (%)” value [11] was 71%. The “Total Cell Count” value [11] was 323, the “Population Apoptotic (%)” value [12] was 57% and the “Population Fragmented Nuclei (%)” value [12] was 15%. The “Population Healthy Nuclei (%)” value [12] was 75%, the “Population Hoechst High Intensity Objects (%)” value [12] was 3% and the “Population Membrane Permeable-Phenotype (%)” value [12] was 3%. The “Population Mitochondria Different-Phenotype (%)” value [12] was 41%, the “Population Mitotic Cells (%)” value [12] was 42% and the “Population Normal (%)” value [12] was 96%. For the same molecule, the “Population Pyknosed Nuclei (%)” value [12] was 9%, the “Population Tubulin-Different-Phenotype (%)” value [12] was 79% and the “Total Cell Count” value [12] was 482.
